From ChEMBL document CHEMBL4680175, “Sulfonamide-based ring-fused analogues for CAN508 as novel carbonic anhydrase inhibitors endowed with antitumor activity: Design, synthesis, and in vitro biological evaluation” (Eur J Med Chem, 2020)

Key:
MDA-MB-435 = experiment: Antitumor activity against human MDA-MB-435 cells assessed as cell growth inhibition at 10 uM incubated for 48 hrs by sulforhodamine B assay; type: functional; conditions: read-out: GI
Outline: (§1)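 NCI Drug Evaluation Branch protocol: primary single-dose screen at 10 μM across a 57-line human cancer panel. Drug exposure is 48 h. Cell growth and viability are read by sulforhodamine B assay. Data are given as a mean graph of percent growth of treated cells and reported as percentage growth inhibition (GI%).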

SW-620 = experiment: Antitumor activity against human SW620 cells assessed as cell growth inhibition at 10 uM incubated for 48 hrs by sulforhodamine B assay; type: functional; conditions: read-out: GI
Outline: (§2)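 NCI one-dose screen: 57-cell-line panel exposed at 10 μM for 48 h, Drug Evaluation Branch protocol. Growth and viability read by sulforhodamine B; data given as percent growth inhibition from the mean-graph of percent growth of treated cells.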

HOP-62 = experiment: Antitumor activity against human HOP62 cells assessed as cell growth inhibition at 10 uM incubated for 48 hrs by sulforhodamine B assay; type: functional; conditions: read-out: GI; outline: as §1
OVCAR-4 = experiment: Antitumor activity against human OVCAR-4 cells assessed as cell growth inhibition at 10 uM incubated for 48 hrs by sulforhodamine B assay; type: functional; conditions: read-out: GI; outline: as §1
NCI-H23 = experiment: Antitumor activity against human NCI-H23 cells assessed as cell growth inhibition at 10 uM incubated for 48 hrs by sulforhodamine B assay; type: functional; conditions: read-out: GI; outline: as §1
OVCAR-5 = experiment: Antitumor activity against human OVCAR-5 cells assessed as cell growth inhibition at 10 uM incubated for 48 hrs by sulforhodamine B assay; type: functional; conditions: read-out: GI; outline: as §1
ACHN = experiment: Antitumor activity against human ACHN cells assessed as cell growth inhibition at 10 uM incubated for 48 hrs by sulforhodamine B assay; type: functional; conditions: read-out: GI; outline: as §1
SK-OV-3 = experiment: Antitumor activity against human SK-OV-3 cells assessed as cell growth inhibition at 10 uM incubated for 48 hrs by sulforhodamine B assay; type: functional; conditions: read-out: GI; outline: as §1
SNB-19 = experiment: Antitumor activity against human SNB-19 cells assessed as cell growth inhibition at 10 uM incubated for 48 hrs by sulforhodamine B assay; type: functional; conditions: read-out: GI; outline: as §1
SF-295 = experiment: Antitumor activity against human SF295 cells assessed as cell growth inhibition at 10 uM incubated for 48 hrs by sulforhodamine B assay; type: functional; conditions: read-out: GI; outline: as §1
EKVX = experiment: Antitumor activity against human EKVX cells assessed as cell growth inhibition at 10 uM incubated for 48 hrs by sulforhodamine B assay; type: functional; conditions: read-out: GI; outline: as §1
A498 = experiment: Antitumor activity against human A498 cells assessed as cell growth inhibition at 10 uM incubated for 48 hrs by sulforhodamine B assay; type: functional; conditions: read-out: GI; outline: as §1
MCF7 [1] = experiment: Antiproliferative activity against human MCF7 cells measured after 48 hrs under CoCl2-induced hypoxic condition by MTT assay; type: functional, cell-based; conditions: MCF7, 48 h
MDA-MB-468 [2] = experiment: Antiproliferative activity against human MDA-MB-468 cells measured after 48 hrs under CoCl2-induced hypoxic condition by MTT assay; type: functional, cell-based; conditions: MDA-MB-468, 48 h
UACC-257 = experiment: Antitumor activity against human UACC-257 cells assessed as cell growth inhibition at 10 uM incubated for 48 hrs by sulforhodamine B assay; type: functional; conditions: read-out: GI; outline: as §2
HL-60(TB) = experiment: Antitumor activity against human HL-60(TB) cells assessed as cell growth inhibition at 10 uM incubated for 48 hrs by sulforhodamine B assay; type: functional; conditions: read-out: GI
Outline: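 Single-dose NCI-60-type screen of 57 human cancer cell lines at 10 μM under the NCI Drug Evaluation Branch protocol. Drugs exposed for 48 h; growth and viability read by sulforhodamine B assay. Data given as mean-graph percent growth of treated cells, expressed as percent growth inhibition.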

CDK9/cyclin T1 = CDK9/cyclin T1 (Homo sapiens, UniProt P50750); experiment: Inhibition of human full-length N-terminal GST/His6-tagged CDK9 (1 to 372 residues)/His6-tagged Cyclin-T1 (1 to 726 residues) expressed in sf9 cells using (YSPTSPS)2KK peptide as substrate in presence of [gamma33P]ATP
CDK9/cyclin T1, sequence (O60563 whole entry, the tested form may be a part): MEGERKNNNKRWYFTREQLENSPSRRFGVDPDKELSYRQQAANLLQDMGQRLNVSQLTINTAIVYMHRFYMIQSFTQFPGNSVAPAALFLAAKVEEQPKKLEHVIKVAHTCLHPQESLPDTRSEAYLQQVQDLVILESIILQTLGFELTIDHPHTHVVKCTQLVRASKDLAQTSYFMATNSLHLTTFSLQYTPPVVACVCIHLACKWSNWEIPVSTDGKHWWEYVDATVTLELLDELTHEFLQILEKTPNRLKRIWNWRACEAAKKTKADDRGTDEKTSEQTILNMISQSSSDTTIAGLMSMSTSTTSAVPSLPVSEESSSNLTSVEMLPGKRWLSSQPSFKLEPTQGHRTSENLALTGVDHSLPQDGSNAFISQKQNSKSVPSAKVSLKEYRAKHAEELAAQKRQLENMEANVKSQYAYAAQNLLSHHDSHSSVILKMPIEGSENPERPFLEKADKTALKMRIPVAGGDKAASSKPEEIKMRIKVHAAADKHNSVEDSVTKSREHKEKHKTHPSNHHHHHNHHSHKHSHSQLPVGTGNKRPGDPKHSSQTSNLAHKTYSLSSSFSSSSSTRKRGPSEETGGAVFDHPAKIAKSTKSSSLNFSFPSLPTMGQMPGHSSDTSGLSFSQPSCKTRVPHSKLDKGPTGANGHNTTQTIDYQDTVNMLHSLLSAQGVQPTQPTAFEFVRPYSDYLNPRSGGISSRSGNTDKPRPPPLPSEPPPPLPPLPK
CDK9/cyclin T1, sequence (P50750 whole entry, the tested form may be a part): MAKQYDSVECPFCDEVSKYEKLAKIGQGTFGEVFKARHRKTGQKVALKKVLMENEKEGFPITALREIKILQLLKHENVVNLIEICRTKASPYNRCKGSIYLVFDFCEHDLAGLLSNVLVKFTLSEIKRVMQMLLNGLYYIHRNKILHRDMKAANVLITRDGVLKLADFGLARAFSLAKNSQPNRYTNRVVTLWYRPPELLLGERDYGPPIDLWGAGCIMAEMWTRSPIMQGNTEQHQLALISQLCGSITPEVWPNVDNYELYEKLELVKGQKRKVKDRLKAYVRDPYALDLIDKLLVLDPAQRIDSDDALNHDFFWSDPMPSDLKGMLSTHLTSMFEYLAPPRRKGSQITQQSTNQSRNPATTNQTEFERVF

HCC 2998 = experiment: Antitumor activity against human HCC2998 cells assessed as cell growth inhibition at 10 uM incubated for 48 hrs by sulforhodamine B assay; type: functional; conditions: read-out: GI; outline: as §1
786-0 = experiment: Antitumor activity against human 786-0 cells assessed as cell growth inhibition at 10 uM incubated for 48 hrs by sulforhodamine B assay; type: functional; conditions: read-out: GI; outline: as §1
M14 = experiment: Antitumor activity against human M14 cells assessed as cell growth inhibition at 10 uM incubated for 48 hrs by sulforhodamine B assay; type: functional; conditions: read-out: GI; outline: as §1
MDA-MB-468 [3] = experiment: Antiproliferative activity against human MDA-MB-468 cells measured after 48 hrs under normoxic condition by MTT assay; type: functional, cell-based; conditions: MDA-MB-468, 48 h
HCT-15 = experiment: Antitumor activity against human HCT15 cells assessed as cell growth inhibition at 10 uM incubated for 48 hrs by sulforhodamine B assay; type: functional; conditions: read-out: GI; outline: as §1
Carbonic anhydrase 1 = Carbonic anhydrase 1 (Homo sapiens, UniProt P00915); experiment: Inhibition of recombinant human carbonic anhydrase 1 preincubated with enzyme for 15 mins by phenol red dye based stopped flow CO2 hydrase assay
Carbonic anhydrase 1, sequence (P00915 whole entry): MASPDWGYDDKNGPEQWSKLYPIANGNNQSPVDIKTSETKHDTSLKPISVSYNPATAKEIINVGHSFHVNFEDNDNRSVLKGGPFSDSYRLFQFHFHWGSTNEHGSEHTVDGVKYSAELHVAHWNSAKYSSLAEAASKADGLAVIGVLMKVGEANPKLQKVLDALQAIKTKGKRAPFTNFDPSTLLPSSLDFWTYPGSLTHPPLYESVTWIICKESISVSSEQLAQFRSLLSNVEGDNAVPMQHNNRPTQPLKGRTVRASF

A549 = experiment: Antitumor activity against human A549/ATCC cells assessed as cell growth inhibition at 10 uM incubated for 48 hrs by sulforhodamine B assay; type: functional; conditions: read-out: GI; outline: as §1
COLO 205 = experiment: Antitumor activity against human COLO205 cells assessed as cell growth inhibition at 10 uM incubated for 48 hrs by sulforhodamine B assay; type: functional; conditions: read-out: GI; outline: as §1
HT-29 = experiment: Antitumor activity against human HT-29 cells assessed as cell growth inhibition at 10 uM incubated for 48 hrs by sulforhodamine B assay; type: functional; conditions: read-out: GI; outline: as §1
SR = experiment: Antitumor activity against human SR cells assessed as cell growth inhibition at 10 uM incubated for 48 hrs by sulforhodamine B assay; type: functional; conditions: read-out: GI; outline: as §2
TK-10 = experiment: Antitumor activity against human TK-10 cells assessed as cell growth inhibition at 10 uM incubated for 48 hrs by sulforhodamine B assay; type: functional; conditions: read-out: GI; outline: as §2
SK-MEL-28 = experiment: Antitumor activity against human SK-MEL-28 cells assessed as cell growth inhibition at 10 uM incubated for 48 hrs by sulforhodamine B assay; type: functional; conditions: read-out: GI; outline: as §1
MCF7 [4] = experiment: Antiproliferative activity against human MCF7 cells measured after 48 hrs under normoxic condition by MTT assay; type: functional, cell-based; conditions: MCF7, 48 h
UACC-62 = experiment: Antitumor activity against human UACC-62 cells assessed as cell growth inhibition at 10 uM incubated for 48 hrs by sulforhodamine B assay; type: functional; conditions: read-out: GI; outline: as §2

Compound	inhibition of growth at 10 µM (MDA-MB-435)	inhibition of growth at 10 µM (SW-620)	inhibition of growth at 10 µM (HOP-62)	inhibition of growth at 10 µM (OVCAR-4)	inhibition of growth at 10 µM (NCI-H23)	inhibition of growth at 10 µM (OVCAR-5)	inhibition of growth at 10 µM (ACHN)	inhibition of growth at 10 µM (SK-OV-3)	inhibition of growth at 10 µM (SNB-19)	inhibition of growth at 10 µM (SF-295)	inhibition of growth at 10 µM (EKVX)	inhibition of growth at 10 µM (A498)	inhibition of growth at 10 µM (UACC-257)	inhibition of growth at 10 µM (HL-60(TB))	IC50 (CDK9/cyclin T1)	inhibition of growth at 10 µM (HCC 2998)	inhibition of growth at 10 µM (786-0)	inhibition of growth at 10 µM (M14)	inhibition of growth at 10 µM (HCT-15)	Ki (Carbonic anhydrase 1)	further results
Cc1ccc(-c2nc3c(/N=N/c4ccc(S(N)(=O)=O)cc4)c(N)nn3c(N)c2C#N)cc1	48%	83%	57%	48%	56%	21%	100%	36%	42%	51%	30%	41%	28%	97%	> 12.5 µM	48%	35%	54%	18%	3530 nM	IC50 (MCF7 [1]): 15.1 µM; IC50 (MDA-MB-468 [2]): 3.03 µM; IC50 (MDA-MB-468 [3]): 1370 nM; inhibition of growth at 10 µM (A549): 37%; inhibition of growth at 10 µM (COLO 205): 86%; inhibition of growth at 10 µM (HT-29): 64%; inhibition of growth at 10 µM (SR): 71%; inhibition of growth at 10 µM (TK-10): 34%; inhibition of growth at 10 µM (SK-MEL-28): 47%; IC50 (MCF7 [4]): 6.8 µM; inhibition of growth at 10 µM (UACC-62): 47%
Nc1nn2cc(-c3ccccc3)[nH]c2c1/N=N/c1ccc(S(N)(=O)=O)cc1	71%	74%	58%	63%	54%	35%	91%	87%	40%	52%	45%	92%	31%	72%	> 25 µM	54%	72%	69%	77%	957 nM	inhibition of growth at 10 µM (A549): 67%; inhibition of growth at 10 µM (COLO 205): 55%; inhibition of growth at 10 µM (HT-29): 61%; inhibition of growth at 10 µM (SR): 87%; inhibition of growth at 10 µM (TK-10): 52%; inhibition of growth at 10 µM (SK-MEL-28): 55%; inhibition of growth at 10 µM (UACC-62): 69%
Cc1ccc(-c2cn3nc(N)c(/N=N/c4ccc(S(N)(=O)=O)cc4)c3[nH]2)cc1	52%	60%	39%	46%	34%	23%	79%	77%	24%	29%	28%	87%	20%	47%	> 12.5 µM	40%	60%	60%	65%	1200 nM	inhibition of growth at 10 µM (A549): 62%; inhibition of growth at 10 µM (COLO 205): 24%; inhibition of growth at 10 µM (HT-29): 37%; inhibition of growth at 10 µM (SR): 63%; inhibition of growth at 10 µM (TK-10): 53%; inhibition of growth at 10 µM (SK-MEL-28): 38%; inhibition of growth at 10 µM (UACC-62): 44%
